From ChEMBL document CHEMBL1649148, “Steady-state pharmacokinetics of abacavir in plasma and intracellular carbovir triphosphate following administration of abacavir at 600 milligrams once daily and 300 milligrams twice daily in human immunodeficiency virus-infected subjects” (Antimicrob Agents Chemother, 2009)

Tests used:
Type in all cases: ADME, organism-based
Homo sapiens [1] = experiment: (§1) Drug level at the end of dosing interval in HIV infected patient at 300 mg BID by HPLC/MS/MS analysis; conditions: in vivo
Method in brief: (§2)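 Plasma abacavir at steady state in HIV-1-infected adults dosed orally 600 mg QD or 300 mg BID under fasting, serial samples predose to 24 h (plus 1 h) on days 1 and 11; validated HPLC-MS/MS, calibration 2.5–2,500 ng/ml; noncompartmental parameters from actual times, BID AUC0-24 taken as 2 × AUC0-τ.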

[2] = Cmax in HIV infected patient at 600 mg QD by HPLC/MS/MS analysis; design: dose 600 mg; conditions: human, in vivo; method in brief: as §2
Homo sapiens [3] = experiment: (§3) Drug level at the end of dosing interval in HIV infected patient at 600 mg QD by HPLC/MS/MS analysis; conditions: in vivo; method in brief: as §2
Homo sapiens [4] = organism: Homo sapiens; experiment: Ratio of AUC in HIV infected male patient assessed as assessed as carbovir-triphosphate level per million cells to AUC in HIV infected male patient at 300 mg BID by HPLC/MS/MS analysis; conditions: in vivo
Method in brief: (§4)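 Per-subject ratio of intracellular CBV-TP AUC0-24 (PBMC, fmol/million cells, LC-MS/MS) to plasma abacavir AUC0-24 (HPLC-MS/MS), both by noncompartmental analysis from serial samples over 24 h on days 1 and 11 of oral 600 mg QD or 300 mg BID dosing in fasted HIV-1-infected adults.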

Homo sapiens [5] = organism: Homo sapiens; experiment: Ratio of AUC in HIV infected patient assessed as carbovir-triphosphate level per million cells to AUC in HIV infected patient at 600 mg QD by HPLC/MS/MS analysis; conditions: in vivo; method in brief: as §4
[6] = AUC (0 to 24 hrs) in HIV infected patient at 300 mg BID by HPLC/MS/MS analysis; design: time < 24 hr, dose 300 mg; conditions: human, plasma; method in brief: as §2
Homo sapiens [7] = experiment: as §3; conditions: in vivo; method in brief: as §2; remark: listed apart in the source
[8] = (§5) AUC (0 to 24 hrs) in HIV infected patient at 600 mg QD by HPLC/MS/MS analysis; design: time < 24 hr, dose 600 mg; conditions: male, human, plasma; method in brief: as §2
Homo sapiens [9] = experiment: as §1; conditions: in vivo; method in brief: as §2; remark: listed apart in the source
[10] = Cmax in HIV infected patient at 300 mg BID by HPLC/MS/MS analysis; design: dose 300 mg; conditions: human, in vivo; method in brief: as §2
[11] = as §5; design: dose 600 mg, time < 24 hr; conditions: human, plasma; method in brief: as §2
Homo sapiens [12] = experiment: as §3; conditions: in vivo; method in brief: as §2; remark: listed apart in the source
Homo sapiens [13] = organism: Homo sapiens; experiment: Ratio of AUC in HIV infected female patient assessed as assessed as carbovir-triphosphate level per million cells to AUC in HIV infected female patient at 300 mg BID by HPLC/MS/MS analysis; conditions: in vivo; method in brief: as §4
Homo sapiens [14] = organism: Homo sapiens; experiment: Ratio of AUC in HIV infected patient assessed as assessed as carbovir-triphosphate level per million cells to AUC in HIV infected patient at 300 mg BID by HPLC/MS/MS analysis; conditions: in vivo; method in brief: as §4
Homo sapiens [15] = experiment: as §1; conditions: in vivo; method in brief: as §2; remark: listed apart in the source
Homo sapiens [16] = organism: Homo sapiens; experiment: Ratio of AUC in HIV infected female patient assessed as carbovir-triphosphate level per million cells to AUC in HIV infected female patient at 600 mg QD by HPLC/MS/MS analysis; conditions: in vivo; method in brief: as §4
Homo sapiens [17] = organism: Homo sapiens; experiment: Ratio of AUC in HIV infected male patient assessed as carbovir-triphosphate level per million cells to AUC in HIV infected male patient at 600 mg QD by HPLC/MS/MS analysis; conditions: in vivo; method in brief: as §4
Homo sapiens [18] = organism: Homo sapiens; experiment: (§6) AUC (0 to 24 hrs) in HIV infected patient assessed as carbovir-triphosphate level per million cells at 600 mg QD by HPLC/MS/MS analysis; design: dose 600 mg, time < 24 hr; conditions: in vivo
Method in brief: (§7)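 Steady-state crossover in HIV-1-infected adults, oral abacavir 600 mg QD or 300 mg BID, fasted ≥10 h before and 2 h after dosing; blood drawn predose and 2–24 h postdose on days 1 and 11. PBMC isolated, counted in duplicate, lysed in ice-cold 70% methanol; CBV-TP measured by LC-MS/MS after anion exchange and alkaline phosphatase hydrolysis, converted to fmol/million cells; noncompartmental analysis.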

Homo sapiens [19] = organism: Homo sapiens; experiment: (§8) Cmax in HIV infected patient assessed as carbovir-triphosphate level per million cells at 600 mg QD by HPLC/MS/MS analysis; design: dose 600 mg; conditions: in vivo; method in brief: as §7
Homo sapiens [20] = organism: Homo sapiens; experiment: (§9) Cmax in HIV infected patient assessed as carbovir-triphosphate level per million cells at 300 mg BID by HPLC/MS/MS analysis; design: dose 300 mg; conditions: in vivo; method in brief: as §7
Homo sapiens [21] = organism: Homo sapiens; experiment: as §6; design: dose 600 mg, time < 24 hr; conditions: in vivo; method in brief: as §7; remark: listed apart in the source
Homo sapiens [22] = organism: Homo sapiens; experiment: as §8; design: dose 600 mg; conditions: in vivo; method in brief: as §7; remark: listed apart in the source
Homo sapiens [23] = organism: Homo sapiens; experiment: AUC (0 to 24 hrs) in HIV infected female patient assessed as carbovir-triphosphate level per million cells at 300 mg BID by HPLC/MS/MS analysis; design: dose 300 mg, time < 24 hr; conditions: in vivo
Homo sapiens [24] = organism: Homo sapiens; experiment: as §8; design: dose 600 mg; conditions: in vivo; method in brief: as §7; remark: listed apart in the source
Homo sapiens [25] = organism: Homo sapiens; experiment: AUC (0 to 24 hrs) in HIV infected male patient assessed as carbovir-triphosphate level per million cells at 600 mg QD by HPLC/MS/MS analysis; design: dose 600 mg, time < 24 hr; conditions: in vivo; method in brief: as §7
Homo sapiens [26] = organism: Homo sapiens; experiment: as §9; design: dose 300 mg; conditions: in vivo; method in brief: as §7; remark: listed apart in the source
Homo sapiens [27] = organism: Homo sapiens; experiment: as §9; design: dose 300 mg; conditions: in vivo; method in brief: as §7; remark: listed apart in the source
Homo sapiens [28] = organism: Homo sapiens; experiment: (§10) AUC (0 to 24 hrs) in HIV infected patient assessed as carbovir-triphosphate level per million cells at 300 mg BID by HPLC/MS/MS analysis; design: dose 300 mg, time < 24 hr; conditions: in vivo; method in brief: as §7
Homo sapiens [29] = experiment: (§11) Drug level at end of dosing interval in HIV infected patient assessed as carbovir-triphosphate level per million cells at 300 mg BID by HPLC/MS/MS analysis; conditions: in vivo; method in brief: as §7
Homo sapiens [30] = experiment: as §11; conditions: in vivo; method in brief: as §7; remark: listed apart in the source
Homo sapiens [31] = organism: Homo sapiens; experiment: as §10; design: time < 24 hr, dose 300 mg; conditions: in vivo; method in brief: as §7

For `Nc1nc(NC2CC2)c2ncn([C@H]3C=C[C@@H](CO)C3)c2n1` [ABACAVIR], the Ct (Homo sapiens [1]) was 0.026 µg/mL, the Cmax ([2]; female) was 4830 ng/mL and the Cmax [2] was 3850 ng/mL. For the same compound, the Cmax ([2]; male) was 3430 ng/mL, the Ct (Homo sapiens [3]) was 0.009 µg/mL and the “Ratio AUC” value (Homo sapiens [4]) was 102. The “Ratio AUC” value (Homo sapiens [5]) was 123, the AUC at 24 h ([6]; female) was 10900 ng·h/mL and the AUC at 24 h [6] was 7900 ng·h/mL. The AUC at 24 h ([6]; male) was 6740 ng·h/mL, the Ct (Homo sapiens [7]) was 0.008 µg/mL and the AUC at 24 h [8] was 7260 ng·h/mL. The Ct (Homo sapiens [9]) was 0.015 µg/mL, the Cmax [10] was 1840 ng/mL and the Cmax ([10]; male) was 1590 ng/mL. The AUC at 24 h ([11]; female) was 11700 ng·h/mL, the AUC at 24 h [11] was 8520 ng·h/mL and the Ct (Homo sapiens [12]) was 0.009 µg/mL. The “Ratio AUC” value (Homo sapiens [13]) was 105, the “Ratio AUC” value (Homo sapiens [14]) was 103 and the Ct (Homo sapiens [15]) was 0.018 µg/mL. The “Ratio AUC” value (Homo sapiens [16]) was 158 and the “Ratio AUC” value (Homo sapiens [17]) was 109.

In the case of `Nc1nc(=O)c2ncn([C@H]3C=C[C@@H](COP(=O)(O)OP(=O)(O)OP(=O)(O)O)C3)c2[nH]1` [CARBOVIR 5'-TRIPHOSPHATE, (-)-], the AUC (Homo sapiens [18]) is reported as 1051 h·fmol/million cells, the Cmax (Homo sapiens [19]) is reported as 198 fmol/10^6 cells and the Cmax (Homo sapiens [20]) is reported as 49.3 fmol/10^6 cells. The AUC (Homo sapiens [21]) was 1851 h·fmol/million cells, the Cmax (Homo sapiens [22]) was 86.5 fmol/10^6 cells and the AUC (Homo sapiens [23]) was 1138 h·fmol/million cells. The Cmax (Homo sapiens [24]) was 114 fmol/10^6 cells, the AUC (Homo sapiens [25]) was 792 h·fmol/million cells and the Cmax (Homo sapiens [26]) was 82.5 fmol/10^6 cells. It also gave a Cmax (Homo sapiens [27]) of 58.5 fmol/10^6 cells, an AUC (Homo sapiens [28]) of 688 h·fmol/million cells and a Ct (Homo sapiens [29]) of 37.2 fmol/10^6 cells. The Ct (Homo sapiens [30]) was 18.7 fmol/10^6 cells, the AUC (Homo sapiens [31]) was 814 h·fmol/million cells and the AUC (Homo sapiens [17]) was 1051 fmol·h.
